The target of data set [1] is T1, Aromatase (Homo sapiens, UniProt P11511).
T1 sequence (P11511 whole entry): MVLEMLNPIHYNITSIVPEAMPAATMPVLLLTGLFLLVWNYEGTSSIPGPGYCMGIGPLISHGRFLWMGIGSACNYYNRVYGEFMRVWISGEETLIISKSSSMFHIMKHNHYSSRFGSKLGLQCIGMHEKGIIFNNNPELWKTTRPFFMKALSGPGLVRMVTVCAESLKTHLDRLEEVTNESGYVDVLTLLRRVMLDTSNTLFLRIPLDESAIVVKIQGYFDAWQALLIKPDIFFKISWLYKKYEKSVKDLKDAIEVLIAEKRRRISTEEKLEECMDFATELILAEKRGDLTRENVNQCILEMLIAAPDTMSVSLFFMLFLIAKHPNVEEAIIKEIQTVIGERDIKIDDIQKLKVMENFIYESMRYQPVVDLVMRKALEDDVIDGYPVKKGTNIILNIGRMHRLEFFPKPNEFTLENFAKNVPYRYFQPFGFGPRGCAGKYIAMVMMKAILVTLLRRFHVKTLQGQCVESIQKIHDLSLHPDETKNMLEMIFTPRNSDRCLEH
Nature of the data set: Percent inhibition at 2 uM against aromatase protein from human placental microsomes using [1-beta-3H]-androstenedione. In outline: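 Screening used 20 µg microsomal protein from human placenta, 40 nM [1β-3H]androstenedione (1 µCi) and inhibitor at 2 µM in 67 mM K phosphate pH 7.4. Reaction was started with 150 µM NADPH and run 15 min at 37 °C. 3H2O release was measured by scintillation counting after chloroform and charcoal-dextran cleanup. Inhibition is given relative to the no-inhibitor control. Triplicates.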

The target in data set [2] is T1, Aromatase. Description: Inhibitory concentration against aromatase protein from human placental microsomes using [1-beta-3H]-androstenedione; Competitive inhibition. In outline:
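Human placental microsomes in 67 mM K phosphate pH 7.4 with 200 nM [1β-3H]androstenedione (1 µCi) and graded inhibitor concentrations; inhibitors were dissolved in ethanol. Reaction was started with 150 µM NADPH and run 15 min at 37 °C. 3H2O was extracted with chloroform and dextran-coated charcoal, then scintillation counted. Triplicates.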

The target in data set [3] is T1, Aromatase. Description: Ratio of Michaelis-Menten constant and inhibition constant for aromatase enzyme; Competitive inhibition. In outline:
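Ratio of substrate Km to Ki. Km for androstenedione and Ki come from the same placental-microsome kinetic runs: 10-30 nM [1β-3H]androstenedione, 150 µM NADPH, 5 min at 37 °C, with 3H2O release as the read-out. Ki was taken from Dixon plots.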

Data set [4] deals with T1, Aromatase. Nature of the data set: Inhibition constant against aromatase protein from human placental microsomes using [1-beta-3H]-androstenedione; Competitive inhibition. In outline: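 Microsomes from human placenta. Kinetic runs used 10-30 nM [1β-3H]androstenedione with 150 µM NADPH, a range of inhibitor and substrate concentrations, and 5 min at 37 °C in 67 mM K phosphate pH 7.4. Released 3H2O was separated with chloroform and dextran-coated charcoal, then scintillation counted. Inhibition type was taken from Lineweaver-Burk plots and Ki from Dixon plots. Triplicates.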

Substrate in data set [5]: C[C@]12CCC(=O)C=C1CC[C@@H]1[C@@H]2CC[C@]2(C)C(=O)CC[C@@H]12
Nature of the data set: Michaelis-Menten constant against Aromatase. More on the design: species or system Homo sapiens. Summed up: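 Human placental microsomes (cotyledon homogenate, differential centrifugation, stored -80 °C), 67 mM potassium phosphate pH 7.4. Kinetic runs used 10-30 nM [1β-3H]androstenedione, NADPH 150 µM to start, 5 min at 37 °C. Aromatization read as released 3H2O after chloroform and dextran-charcoal extraction, by scintillation counting. Lineweaver-Burk analysis; points are means of three determinations.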

Take `C[C@]12CCC3C(CC[C@H]4C(O)(C#N)[C@H](O)CC[C@]34C)C1CCC(=O)O2` (stereo partly specified): the inhibition at 2 µM against Aromatase [1] was found to be 17.6%.
Take `C[C@]12CCC(=O)C(O)=C1CCC1C2CC[C@]2(C)OC(=O)CCC12` (stereo partly specified): the inhibition at 2 µM against Aromatase [1] was 72.5%. The molecule further returned a concentration for half-maximal inhibition (IC50) at Aromatase [2] of 1850 nM. The Km/Ki on Aromatase [3] turned out to be 0.087. The Ki on Aromatase [4] is 660 nM.
Consider `C[C@]12CCC3C(CC[C@H]4[C@@H](O)[C@H](O)CC[C@]34C)C1CCC(=O)O2` (stereo partly specified), for which testing at 2 µM at Aromatase [1] gave an inhibition of 8.1%.
As to `C[C@]12CC[C@@H](O)C(=O)[C@@H]1CC[C@@H]1[C@@H]2CC[C@]2(C)C(=O)CC[C@@H]12`, testing at 2 µM at Aromatase [1] gave an inhibition of 83.3%. At Aromatase [2], this molecule yielded a concentration for half-maximal inhibition (IC50) of 670 nM. In addition, the Km/Ki on Aromatase [3] stood at 0.39. At Aromatase [4], this molecule registered an inhibition constant Ki of 147 nM.
Consider `C[C@]12CCC3C(CC[C@@]4(C=O)OC(=O)CC[C@]34C)C1CCC2=O` (stereo partly specified), for which at 2 µM the inhibition on Aromatase [1] was 11%.
Regarding `C[C@]12CCC(=O)C(O)=C1CC[C@@H]1[C@@H]2CC[C@]2(C)C(=O)CC[C@@H]12` [FORMESTANE], 2 µM produced 99.1% inhibition at Aromatase [1]. This molecule yielded an IC50 on Aromatase [2] of 42 nM.
`C[C@]12CCC3C(CC[C@@H]4[C@H]5O[C@H]5CC[C@]34C)C1CCC2=O` (stereo partly specified) had an inhibition at 2 µM against Aromatase [1] of 14.6%.
In turn, `C[C@]12CCC3C(CC[C@H]4C=CCC[C@]34C)C1CCC2=O` (stereo partly specified) had an inhibition at 2 µM against Aromatase [1] of 95.9%. On Aromatase [2], the IC50 was 225 nM. Also, the Km/Ki at Aromatase [3] is 1.15. The molecule also registered an inhibition constant Ki at Aromatase [4] of 50 nM.
`C[C@]12CCC3C(CC[C@H]4C(=O)[C@H](O)CC[C@]34C)C1CCC(=O)O2` (stereo partly specified) had an inhibition at 2 µM against Aromatase [1] of 16.6%.
Same read-out and setting: in the case of `C[C@]12CC[C@H](O)[C@@H](O)[C@H]1CC[C@@H]1[C@@H]2CC[C@]2(C)C(=O)CC[C@@H]12` it was 10.1%.
`C[C@]12CC[C@H]3O[C@H]3[C@@H]1CC[C@@H]1[C@@H]2CC[C@]2(C)C(=O)CC[C@@H]12`: at Aromatase [1], the inhibition at 2 µM was found to be 96.4%. Further, the IC50 at Aromatase [2] worked out at 145 nM. Also, the Km/Ki at Aromatase [3] is reported as 1.51. The molecule further registered a Ki at Aromatase [4] of 38 nM.
On Aromatase [1], `C[C@]12CC[C@@H](O)[C@H](O)[C@@H]1CC[C@@H]1[C@@H]2CC[C@]2(C)C(=O)CC[C@@H]12` showed an inhibition at 2 µM of 34.6%.

B1: Aromatase (Homo sapiens) (protein)
chain: T1 sequence (P11511 whole entry)
On to B1, for which, in data set [5], the Michaelis constant (Km) was determined as 0.0575 µM.

What is called inhibition is the relative decrease from the control value, in per cent. The low end stands for little suppression, the high end for strong suppression. In general, IC50 refers to the point on the concentration scale where inhibition reaches its midpoint. What is called Ki is a dissociation constant, usually derived from enzyme kinetics or from competition with a known ligand. A low value points to a stronger hold on the target. As a reminder, the Km is the substrate concentration at which the rate is half of its maximum.

Source of the values: ChEMBL document CHEMBL1141110, “Structure-activity relationships of new A,D-ring modified steroids as aromatase inhibitors: design, synthesis, and biological activity evaluation” (J Med Chem, 2005).
